Assays:
[1] = molecular target: T1, Alpha-1A adrenergic receptor (Homo sapiens, UniProt P35348); assay: Displacement of [125]HEAT from human adrenergic alpha-1a receptor expressed in COS cells
T1 sequence (P35348 whole entry): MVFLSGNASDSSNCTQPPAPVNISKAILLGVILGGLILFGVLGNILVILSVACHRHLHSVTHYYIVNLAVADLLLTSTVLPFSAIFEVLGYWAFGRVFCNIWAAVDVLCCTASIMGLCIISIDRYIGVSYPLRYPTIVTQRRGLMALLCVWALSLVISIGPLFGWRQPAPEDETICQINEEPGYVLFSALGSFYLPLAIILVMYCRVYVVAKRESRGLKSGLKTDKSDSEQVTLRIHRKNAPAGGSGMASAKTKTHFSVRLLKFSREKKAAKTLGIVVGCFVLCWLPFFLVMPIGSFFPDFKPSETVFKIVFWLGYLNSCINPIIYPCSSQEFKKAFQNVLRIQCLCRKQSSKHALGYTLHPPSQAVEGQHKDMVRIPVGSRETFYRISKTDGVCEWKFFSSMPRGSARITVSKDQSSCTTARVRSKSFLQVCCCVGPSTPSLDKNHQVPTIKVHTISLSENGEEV

[2] = molecular target: T2, Alpha-1B adrenergic receptor (Homo sapiens, UniProt P35368); assay: Displacement of [125]HEAT from human adrenergic alpha-1b receptor expressed in COS cells
T2 sequence (P35368 whole entry): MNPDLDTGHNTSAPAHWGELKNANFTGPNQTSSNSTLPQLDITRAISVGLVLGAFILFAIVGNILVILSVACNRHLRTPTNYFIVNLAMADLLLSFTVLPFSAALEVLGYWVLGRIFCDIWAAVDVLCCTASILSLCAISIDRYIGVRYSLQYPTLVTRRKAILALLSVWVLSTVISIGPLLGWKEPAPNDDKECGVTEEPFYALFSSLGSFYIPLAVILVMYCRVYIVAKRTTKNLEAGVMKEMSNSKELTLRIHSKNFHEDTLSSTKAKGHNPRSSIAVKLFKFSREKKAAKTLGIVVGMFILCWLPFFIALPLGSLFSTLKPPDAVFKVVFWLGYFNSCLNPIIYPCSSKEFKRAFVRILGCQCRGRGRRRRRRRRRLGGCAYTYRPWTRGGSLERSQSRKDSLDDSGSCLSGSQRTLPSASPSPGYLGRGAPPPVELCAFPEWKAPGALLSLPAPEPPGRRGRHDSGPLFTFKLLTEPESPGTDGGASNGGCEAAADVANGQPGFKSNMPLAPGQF

[3] = molecular target: T3, Alpha-1D adrenergic receptor (Homo sapiens, UniProt P25100); assay: Displacement of [125]HEAT from human adrenergic alpha-1d receptor expressed in COS cells
T3 sequence (P25100 whole entry): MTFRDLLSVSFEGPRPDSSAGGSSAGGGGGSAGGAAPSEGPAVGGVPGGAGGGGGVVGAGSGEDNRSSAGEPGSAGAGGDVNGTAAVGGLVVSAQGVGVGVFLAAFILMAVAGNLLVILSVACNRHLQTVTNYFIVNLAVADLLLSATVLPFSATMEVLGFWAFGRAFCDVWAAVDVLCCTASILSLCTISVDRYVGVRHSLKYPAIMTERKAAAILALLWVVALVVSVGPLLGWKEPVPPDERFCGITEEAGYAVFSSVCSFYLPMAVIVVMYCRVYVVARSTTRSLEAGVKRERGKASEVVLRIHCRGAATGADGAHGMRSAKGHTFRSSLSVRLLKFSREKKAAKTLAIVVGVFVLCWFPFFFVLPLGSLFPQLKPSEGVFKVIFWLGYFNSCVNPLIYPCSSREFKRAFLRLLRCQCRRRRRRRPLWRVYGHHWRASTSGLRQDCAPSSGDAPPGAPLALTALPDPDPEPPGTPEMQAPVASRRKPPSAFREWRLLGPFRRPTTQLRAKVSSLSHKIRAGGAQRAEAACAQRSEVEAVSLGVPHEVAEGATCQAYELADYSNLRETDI

Homo sapiens = species: Homo sapiens; assay: Selectivity ratio, Ki for human adrenergic alpha-1b receptor to Ki for human adrenergic alpha-1d receptor
Method in brief: (§1)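 Competition binding against 125I-HEAT on COS cell membranes expressing cloned human α1a-, α1b- or α1d-adrenergic receptor. Affinities are reported as Ki (nM). Selectivity is expressed as Ki(α1b)/Ki(α1a) and Ki(α1b)/Ki(α1d).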

[4] = molecular target: Adrenergic receptors; alpha-1 A & B (Homo sapiens) (UniProt P35348+P35368); assay: Selectivity ratio, Ki for human adrenergic alpha-1b receptor to Ki for human adrenergic alpha-1a receptor; format: protein assay
Method in brief: as §1

## CC(C)Oc1ccccc1N1CCN(C2CCC(N3C(=O)c4cccc(F)c4C3=O)CC2)CC1 (stereo in doubt; 6d) [listing 1 of 2 here]
[1]
  Ki: 1 nM
[2]
  Ki: 127 nM
[3]
  Ki: 14.9 nM

## CC(C)Oc1ccccc1N1CCN(C2CCC(N3C(=O)c4cc(Cl)c(Cl)cc4C3=O)CC2)CC1 (stereo not drawn)
Homo sapiens
  Ratio Ki: 3610
[3]
  Ki: 0.3 nM
[4]
  Ratio Ki: 401

## CC(C)Oc1ccccc1N1CCN(C2CCC(N3C(=O)c4ccc5ccc(F)cc5c4C3=O)CC2)CC1 (stereo in doubt; 6f) [listing 1 of 2 here]
Homo sapiens
  Ratio Ki: 16
[4]
  Ratio Ki: 18

## CC(C)Oc1ccccc1N1CCN(C2CCC(N3C(=O)c4cccc(F)c4C3=O)CC2)CC1 (stereo in doubt; 6d) [listing 2 of 2 here]
Homo sapiens
  Ratio Ki: 9
[4]
  Ratio Ki: 127

## CC(C)Oc1ccccc1N1CCN(C2CCC(N3C(=O)c4ccc5ccc(F)cc5c4C3=O)CC2)CC1 (stereo in doubt; 6f) [listing 2 of 2 here]
[1]
  Ki: 15 nM
[2]
  Ki: 269 nM
[3]
  Ki: 16.4 nM

## CC(C)Oc1ccccc1N1CCN(C2CCC(N3C(=O)c4ccc5ccc(F)cc5c4C3=O)CC2)CC1 (stereo in doubt; 6g) [listing 1 of 2 here]
Homo sapiens
  Ratio Ki: 93
[4]
  Ratio Ki: 12

## CC(C)Oc1ccccc1N1CCN(C2CCC(N3C(=O)c4ccc5ccc(F)cc5c4C3=O)CC2)CC1 (stereo in doubt; 6g) [listing 2 of 2 here]
[1]
  Ki: 3.9 nM
[2]
  Ki: 46.5 nM
[3]
  Ki: 0.5 nM

## CC(C)Oc1ccccc1N1CCN(C2CCC(N3C(=O)c4ccncc4C3=O)CC2)CC1 (stereo not drawn)
[1]
  Ki: 0.4 nM
Homo sapiens
  Ratio Ki: 28
[3]
  Ki: 0.8 nM
[4]
  Ratio Ki: 56

## CC(C)Oc1ccccc1N1CCN(C2CCC(N3C(=O)c4cccc(F)c4C3=O)CC2)CC1 (stereo in doubt; 6c) [listing 1 of 2 here]
[1]
  Ki: 0.2 nM
[2]
  Ki: 18 nM
[3]
  Ki: 0.09 nM

## CC(C)Oc1ccccc1N1CCN(C2CCC(N3C(=O)c4cccc(F)c4C3=O)CC2)CC1 (stereo in doubt; 6c) [listing 2 of 2 here]
Homo sapiens
  Ratio Ki: 200
[4]
  Ratio Ki: 90

## CC(C)Oc1ccccc1N1CCN(C2CCC(N3C(=O)c4ccc5ccccc5c4C3=O)CC2)CC1 (stereo not drawn)
[1]
  Ki: 1.8 nM
[2]
  Ki: 15 nM
Homo sapiens
  Ratio Ki: 75
[3]
  Ki: 0.2 nM
[4]
  Ratio Ki: 8

## CC(C)Oc1ccccc1N1CCN(C2CCC(N3C(=O)c4cccnc4C3=O)CC2)CC1 (stereo not drawn)
[1]
  Ki: 0.8 nM
Homo sapiens
  Ratio Ki: 30
[3]
  Ki: 1.5 nM
[4]
  Ratio Ki: 56

## CC(C)Oc1ccccc1N1CCN(C2CCC(N3C(=O)c4c(F)c(F)c(F)c(F)c4C3=O)CC2)CC1 (stereo not drawn)
Homo sapiens
  Ratio Ki: 136
[4]
  Ratio Ki: 109
